The assay addresses GABA-A receptor; anion channel. The assay is described as follows: Ability to inhibit [3H]-Ro- 15-1788 binding to Gamma-aminobutyric acid A receptor alpha in vitro in rat cortical membranes. The class given is cell membranes. An outline of the steps:
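Cortex from male Wistar rats (150–200 g) homogenized in 30 mM Tris-HCl pH 7.4, washed, incubated 30 min at 37 °C to remove endogenous GABA, stored frozen. Nonspecific binding defined with 1 μM clonazepam. Filtration on GF/C, scintillation counting; IC50 from single-concentration inhibition formula.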
With `Cc1ccc2oc(-c3cccc(N)c3)cc(=O)c2c1`, the Ki came out at 1200 nM.

For `Cc1cc(C)cc(-c2cc(=O)c3cc(C)ccc3o2)c1`, the inhibition constant Ki is greater than 1500 nM.

`CCC(CC)COc1cccc(-c2cc(=O)c3cc(C)ccc3o2)c1` came in with a Ki of 1000 nM.

As for `Cc1ccc(O)c(-c2cc(=O)c3cc(C)ccc3o2)c1`, the Ki turned out to be 7.8 nM.

As for `CCCCOc1cccc(-c2cc(=O)c3cc(C)ccc3o2)c1`, the affinity corresponds to a Ki of 710 nM.

Take `CCOC(=O)c1cc(N)cc(-c2cc(=O)c3cc(C)ccc3o2)c1`: the Ki worked out at 3600 nM.

In turn, `COC(=O)c1cc(-c2cc(=O)c3cc(C)ccc3o2)cc([N+](=O)[O-])c1` returned a Ki greater than 2100 nM.

For the molecule `Cc1ccc2oc(-c3ccccc3N)cc(=O)c2c1`, the Ki turned out to be 700 nM.

As for `COc1cc(C(=O)O)cc(-c2cc(=O)c3cc(C)ccc3o2)c1`, the Ki was greater than 1600 nM.

`COc1ccc(C)cc1-c1cc(=O)c2cc(C)ccc2o1`: the Ki is greater than 1500 nM.

In turn, `Cc1ccc2oc(-c3cccc(O)c3)cc(=O)c2c1` yielded a Ki of 390 nM.

Molecule `Cc1ccc2oc(-c3cccc(Br)c3)cc(=O)c2c1` yielded a Ki of 12 nM.

Turning to `Cc1ccc2oc(-c3cc(CO)cc(CO)c3)cc(=O)c2c1`, the Ki is greater than 1500 nM.

The molecule `Cc1ccc2oc(-c3ccc(C)c(C)c3)cc(=O)c2c1` had a Ki greater than 1700 nM.

In turn, `CC(C)c1ccc2oc(-c3ccccc3)cc(=O)c2c1` showed a Ki of 720 nM.

In turn, `Cc1ccc2oc(-c3ccc(N)cc3)cc(=O)c2c1` came in with a Ki of 2600 nM.

As for `Cc1cccc2c(=O)cc(-c3ccccc3)oc12`, the Ki is greater than 1700 nM.

Take `COC(=O)c1cccc(-c2cc(=O)c3cc(C)ccc3o2)c1`: the Ki worked out at 220 nM.

In turn, `Cc1ccc2oc(-c3cccc(C(=O)OC(C)C)c3)cc(=O)c2c1` displayed a Ki of 180 nM.

`Cc1ccc2oc(-c3cc(Br)ccc3O)cc(=O)c2c1` showed an inhibition constant (Ki) of 0.9 nM.

`COc1ccc(Br)cc1-c1cc(=O)c2cc(C)ccc2o1` gave a Ki greater than 1500 nM.

Molecule `Cc1ccc2oc(-c3cc(C(=O)O)cc([N+](=O)[O-])c3)cc(=O)c2c1` had a Ki greater than 1700 nM.

Turning to `COC(=O)c1cc(C(=O)OC)cc(-c2cc(=O)c3cc(C)ccc3o2)c1`, the Ki is greater than 1600 nM.

For the molecule `COc1cccc(-c2cc(=O)c3cc(C)ccc3o2)c1`, affinity was put at a Ki of 99 nM.

`Cc1ccc2oc(-c3cccc(C(F)(F)F)c3)cc(=O)c2c1` showed a Ki of 9.8 nM.

For `Cc1ccc2oc(-c3ccccc3O)cc(=O)c2c1`, the Ki was found to be 6.2 nM.

The molecule `COc1ccccc1-c1cc(=O)c2cc(C)ccc2o1` returned a Ki of 820 nM.

Regarding `Cc1ccc2oc(-c3ccccc3)cc(=O)c2c1` [6-METHYLFLAVONE], the Ki was 180 nM.

Turning to `CCc1ccc2oc(-c3ccccc3)cc(=O)c2c1`, the Ki stood at 180 nM.

`Cc1ccc2oc(-c3cc(O)cc(C(=O)O)c3)cc(=O)c2c1` had a Ki greater than 1600 nM.

The molecule `CCC(CC)COC(=O)c1cccc(-c2cc(=O)c3cc(C)ccc3o2)c1` yielded a Ki of 610 nM.

`COC(=O)c1cc(CO)cc(-c2cc(=O)c3cc(C)ccc3o2)c1` had a Ki greater than 1500 nM.

The molecule `Cc1ccc2oc(-c3cccc(C(=O)O)c3)cc(=O)c2c1` yielded a Ki greater than 1700 nM.

`Cc1ccc2oc(-c3cccnc3)cc(=O)c2c1` displayed a Ki of 130 nM.

For `CCCc1ccc2oc(-c3ccccc3)cc(=O)c2c1`, the Ki amounted to 480 nM.

For `Cc1ccc2oc(-c3cc(C(=O)O)cc(C(=O)O)c3)cc(=O)c2c1`, the Ki is greater than 1600 nM.

Consider `COC(=O)c1cc(N)cc(-c2cc(=O)c3cc(C)ccc3o2)c1`, for which the Ki was greater than 1900 nM.

On to `COc1cc(CO)cc(-c2cc(=O)c3cc(C)ccc3o2)c1`, for which the Ki was greater than 1600 nM.

Regarding `COC(=O)c1cc(OC)cc(-c2cc(=O)c3cc(C)ccc3o2)c1`, affinity was put at a Ki of 3000 nM.

`COC(=O)c1cc(O)cc(-c2cc(=O)c3cc(C)ccc3o2)c1` gave an inhibition constant Ki greater than 1600 nM.

What is called Ki is the dissociation constant of the complex between target and ligand, obtained from inhibition or displacement. Read a low Ki as tighter binding.

(Values after ChEMBL document CHEMBL1135589, “Refinement and evaluation of a pharmacophore model for flavone derivatives binding to the benzodiazepine site of the GABA(A) receptor” (J Med Chem, 2002).)
